Measured values reported in ChEMBL document CHEMBL1153534, “Design and synthesis of androgen receptor antagonists with bulky side chains for overcoming antiandrogen resistance” (J Med Chem, 2009).
Calls of active or inactive are those of the source. The rule behind the calls is not given here.

Assays:
[1] = Cytotoxicity against human C4-2B cells after 72 hrs by MTT assay; assay type: functional, cell-based; settings: LNCaP C4-2B
[2] = test system: T1, Androgen receptor (Homo sapiens), P10275 [W742C]; assay: Activity in human PC3 cells expressing androgen receptor W741C mutant assessed as ARE-dependent transactivation at 0.1 uM after 24 hrs by luciferase reporter gene assay in absence of DHT; assay type: cell-based; settings: PC-3
T1 sequence (whole entry): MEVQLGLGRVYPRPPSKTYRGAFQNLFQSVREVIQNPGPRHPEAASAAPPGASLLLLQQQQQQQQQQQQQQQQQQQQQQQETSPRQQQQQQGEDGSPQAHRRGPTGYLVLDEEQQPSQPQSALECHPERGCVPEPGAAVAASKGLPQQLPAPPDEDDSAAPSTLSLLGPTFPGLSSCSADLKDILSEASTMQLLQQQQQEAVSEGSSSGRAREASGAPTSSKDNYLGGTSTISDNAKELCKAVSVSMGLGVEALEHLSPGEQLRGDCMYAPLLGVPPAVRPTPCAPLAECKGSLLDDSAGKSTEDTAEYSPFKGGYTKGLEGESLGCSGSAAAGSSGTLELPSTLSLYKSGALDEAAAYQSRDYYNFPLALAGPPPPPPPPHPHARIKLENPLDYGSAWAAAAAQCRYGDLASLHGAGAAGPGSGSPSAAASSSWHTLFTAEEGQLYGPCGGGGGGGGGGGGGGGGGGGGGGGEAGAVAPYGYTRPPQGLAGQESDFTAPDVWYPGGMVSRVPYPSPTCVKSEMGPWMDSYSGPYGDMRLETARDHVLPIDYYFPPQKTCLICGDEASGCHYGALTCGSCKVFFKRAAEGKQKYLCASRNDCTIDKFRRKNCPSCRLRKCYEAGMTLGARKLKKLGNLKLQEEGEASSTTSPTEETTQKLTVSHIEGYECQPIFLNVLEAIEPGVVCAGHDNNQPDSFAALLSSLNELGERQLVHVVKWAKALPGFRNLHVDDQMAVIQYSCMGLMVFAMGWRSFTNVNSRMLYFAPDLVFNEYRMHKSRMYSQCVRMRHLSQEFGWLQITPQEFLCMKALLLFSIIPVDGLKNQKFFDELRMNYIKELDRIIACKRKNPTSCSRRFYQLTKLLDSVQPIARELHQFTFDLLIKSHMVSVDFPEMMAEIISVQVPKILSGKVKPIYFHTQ
How it was run: (§1)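 PC-3 cells, which lack endogenous AR, transiently transfected with plasmids expressing human AR (WT, T877A, W741C or H874Y) plus an ARE-driven MMTV-luc reporter. Cells were treated with or without 0.1 nM DHT. Firefly luciferase was standardized to a Renilla control and normalized to the 0.1 nM DHT signal. Mean ± sd.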

[3] = test system: PC-3; assay: Activity in human PC3 cells expressing androgen receptor H874Y mutant assessed as ARE-dependent transactivation at 0.1 uM after 24 hrs by luciferase reporter gene assay in absence of DHT; assay type: cell-based; how it was run: as §1
[4] = molecular target: T2, Progesterone receptor (Homo sapiens) (UniProt P06401); assay: Antagonist activity at human PR B-form expressed in human PC3 cells assessed as inhibition of R5020-induced transactivation at 1 uM after 24 hrs by luciferase reporter gene assay; assay type: functional, cell-based; settings: PC-3
T2 sequence (whole entry): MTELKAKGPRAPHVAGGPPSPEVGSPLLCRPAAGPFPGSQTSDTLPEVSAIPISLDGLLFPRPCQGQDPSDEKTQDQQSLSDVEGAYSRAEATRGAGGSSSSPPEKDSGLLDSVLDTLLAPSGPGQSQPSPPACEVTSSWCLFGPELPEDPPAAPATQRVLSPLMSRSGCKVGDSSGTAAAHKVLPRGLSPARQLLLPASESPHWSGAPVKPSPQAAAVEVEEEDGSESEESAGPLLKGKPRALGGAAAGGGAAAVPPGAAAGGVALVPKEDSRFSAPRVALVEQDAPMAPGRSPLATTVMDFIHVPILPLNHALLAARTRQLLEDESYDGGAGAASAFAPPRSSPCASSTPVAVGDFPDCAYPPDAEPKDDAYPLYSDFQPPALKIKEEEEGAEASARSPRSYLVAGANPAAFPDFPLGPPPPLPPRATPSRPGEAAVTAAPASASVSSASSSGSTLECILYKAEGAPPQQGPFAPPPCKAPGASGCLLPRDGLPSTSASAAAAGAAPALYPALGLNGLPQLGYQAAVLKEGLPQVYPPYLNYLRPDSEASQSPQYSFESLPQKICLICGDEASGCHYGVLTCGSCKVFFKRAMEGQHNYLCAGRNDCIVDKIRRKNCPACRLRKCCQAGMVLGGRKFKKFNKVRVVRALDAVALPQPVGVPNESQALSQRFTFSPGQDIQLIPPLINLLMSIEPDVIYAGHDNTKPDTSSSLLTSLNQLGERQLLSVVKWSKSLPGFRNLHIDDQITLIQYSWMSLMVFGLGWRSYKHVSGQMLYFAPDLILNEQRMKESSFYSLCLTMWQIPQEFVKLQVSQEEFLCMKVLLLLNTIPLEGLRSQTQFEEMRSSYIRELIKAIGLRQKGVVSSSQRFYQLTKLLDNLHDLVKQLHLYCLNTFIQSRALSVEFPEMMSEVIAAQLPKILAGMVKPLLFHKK
How it was run: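 PC-3 cells carrying a luciferase reporter for transactivation by the human PR B form. Antagonist mode used 10 nM R5020 as the agonist. Agonist mode ran in the absence of R5020. Luciferase read-out.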

**Q.** For COc1cc(/C=C(\C(=O)/C=C/C2=C(C)CCCC2(C)C)C(=O)/C=C/c2ccc(O)c(OC)c2)ccc1O, which IC50 [1] is on record?
**A.** 1600 nM

**Q.** And the Activity [2]?
**A.** inactive

**Q.** What about the Activity [3] of the same molecule?
**A.** inactive

**Q.** And the Activity [4]?
**A.** inactive
